Assay [1] deals with PahP and PahR of the PahK-PahP and PahK-PahR reporter cells. The experiment in a line: FRET or BRET.
A further assay has as its target PahS. The experiment in a line: SPR, PAHs injected over PahS sensor chip. To be noted: read-out: KD of PahS for PAH, 20°C. Type of assay: binding, Cycloclasticus sp. P1. In outline: (§1)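 Biacore T200 SPR. The PahS protein, at 30 μg/mL in 10 mM sodium acetate (pH 5.5), was covalently immobilised on an L1 chip by primary amine coupling. Each PAH was diluted to 50 μM in PBS running buffer containing 5% DMSO. It was injected for 120 s at 30 μL/min. PAH-free running buffer served as the negative control.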
In general terms: SPR reads the build-up and loss of mass on a sensor chip optically.

For a further assay, the system named is PahP binding to PahS. Nature of the assay: SPR, PahP bound to PAH in advance, injected over PahS sensor chip. The following applies: PahP binds PAH first. The arrangement: species or system Cycloclasticus sp. P1.
The target of another assay is PahP. The experiment in a line: SPR, PAHs injected over PahP sensor chip. It counts as binding, Cycloclasticus sp. P1. The following applies: read-out: KD of PahP for PAH.
In assay [2] the target is mutated PahP (Tyr42‒Gly42, Leu135‒Ala135, Tyr-215‒Ala215, Leu-254‒Ala254). Nature of the assay: SPR, PAHs on site-mutated PahP. It counts as binding, Cycloclasticus sp. P1. The following applies: range over mutated PahP and five PAHs. In outline: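 Biacore T200 SPR. PahP protein was diluted in 10 mM sodium acetate (pH 5.5) and amine-coupled to a CM5 chip. PAHs were diluted to 50 μM in PBS running buffer with 5% DMSO. They were injected over the PahP surface for 120 s at 30 μL/min. Running buffer without PAH was the negative control.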

Assay [3] addresses mutated PahS (Leu370‒Ala370, Leu444‒Ala444, Ala452‒Gly452). The experiment in a line: SPR, PAHs on site-mutated PahS. Type of assay: binding, Cycloclasticus sp. P1. The following applies: range over three mutated proteins and five PAHs. In outline: as §1
Assay [4] addresses PahP (Cycloclasticus sp. P1). The experiment in a line: SPR.
Assay [5] has as its target PahR (Cycloclasticus sp. P1). The experiment in a line: SPR.
In assay [6] the target is PahK (Cycloclasticus sp. P1). The experiment in a line: SPR.
The target of assay [7] is PahP (Cycloclasticus sp. P1). The experiment in a line: SPR. The source holds these as a separate data set.
Assay [8] has as its target PahP (Cycloclasticus sp. P1). The experiment in a line: SPR. This is another data set of the same source.
For assay [9], the target named is PahP-YFP (Cycloclasticus sp. P1). Nature of the assay: FRET or BRET. For orientation: Bioluminescence resonance energy transfer reports proximity on the nanometre scale.

Like-named read-outs stand apart in the source and are kept apart here.

Results on nine compounds are retold here after PMC10570129 (iScience, 2023).

Turning to CFP-PahK (natural protein), in [1], the FRET efficiency lay in the range of 16.7 to 21.4%.
As usually defined, the Kd is a measure of binding affinity in units of concentration. Regarding `c1cc2ccc3cccc4ccc(c1)c2c34` [pyrene], the Kd on PahS was determined as 21.1 nM; on PahP, 14.4 nM. For the same compound, the “binding affinity of PahP with PahS compared to that without PAH” value in the assay with PahP binding to PahS is “lowered”. Also, the “KD of site-mutated PahP with PAHs” value in assay [2] is reported as 10^−3 to 10^−4 M. In addition, in assay [3], the “KD of the mutated PahS proteins with PAHs” value is 10^−3 to 10^−4 M.
For `c1ccc2c(c1)ccc1ccccc12` [phenanthrene], the values for the Kd at PahS and on PahP were 21.4 nM and 19.6 nM, respectively. Also, the “binding affinity of PahP with PahS compared to that without PAH” value in the assay on PahP binding to PahS is given as “lowered”. Further, the “KD of site-mutated PahP with PAHs” value in [2] was 10^−3 to 10^−4 M. For the same compound, the “KD of the mutated PahS proteins with PAHs” value in assay [3] was 10^−3 to 10^−4 M.
As to PahS (natural protein), the equilibrium dissociation constant (Kd) in [4] worked out at 2.97 nM; in assay [5], 119000 nM; in [6], 174000 nM; in [7] it was 92 nM; in assay [8], 2.12 nM.
As for `c1ccc2ccccc2c1` [naphthalene], the Kd is 14.6 nM on PahS and 5.3 nM at PahP. The “KD of site-mutated PahP with PAHs” value in assay [2] is on record as 10^−3 to 10^−4 M. Further, the “KD of the mutated PahS proteins with PAHs” value in assay [3] is 10^−3 to 10^−4 M.
As for `c1ccc2cc3ccccc3cc2c1` [anthracene], the equilibrium dissociation constant (Kd) on PahS was 21.7 nM; on PahP, 41 nM. Also, the “KD of site-mutated PahP with PAHs” value in [2] is recorded as 10^−3 to 10^−4 M. In [3], the “KD of the mutated PahS proteins with PAHs” value was 10^−3 to 10^−4 M.
PahK (natural protein): the dissociation constant Kd came out at 18.9 nM in [5] and 9.8 nM in assay [7].
For the compound `c1ccc2c(c1)Cc1ccccc1-2` [fluorene], the figures for the Kd on PahS and at PahP were 179 nM and 17.4 nM, respectively. In assay [2], the “KD of site-mutated PahP with PAHs” value is reported as 10^−3 to 10^−4 M. Moreover, in [3], the “KD of the mutated PahS proteins with PAHs” value is on record as 10^−3 to 10^−4 M.
CFP-PahS (natural protein) displayed an FRET efficiency in assay [9] of 19.7%.
